Calls of active or inactive are those of the source. No cut-off for these calls is given here.
Assays:
CCRF-CEM [1] = assay: Cytotoxicity against human CEM cells after 48 hrs by trypan blue assay; assay type: functional, cell-based
In short: (§1)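 Trypan blue exclusion on CEM T-cell leukemia cells given 10, 50, 100 or 250 µM compound (DMSO as vehicle control); live cells counted every 24 h after addition until control culture reached stationary phase; independent experiments; IC50 estimated at 48 and 72 h.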

CCRF-CEM [2] = assay: Cytotoxicity against human CEM cells after 72 hrs by trypan blue assay; assay type: functional, cell-based; in short: as §1
CCRF-CEM [3] = assay: Cytotoxicity against human CEM cells at 10 to 250 uM by trypan blue assay; assay type: functional, cell-based; details: TDE = time-dependent effect; in short: as §1
CCRF-CEM [4] = assay: Cytotoxicity against human CEM cells after 6 days by trypan blue assay; assay type: functional, cell-based; in short: as §1
CCRF-CEM [5] = assay: Cytotoxicity against human CEM cells at 250 uM after 6 days by trypan blue assay; assay type: functional, cell-based; in short: as §1
CCRF-CEM [6] = assay: Cytotoxicity against human CEM cells at 10 to 250 uM after 24 to 48 hrs by MTT assay; assay type: functional, cell-based
In short: (§2)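 CEM T-cell leukemia cells cultured with 10, 50, 100 and 250 µM compound (DMSO vehicle control), harvested after 24 and 48 h for MTT assay; percent viable cells calculated taking DMSO-treated cells as 100%; SD from three independent experiments.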

[7] = Cytotoxicity against human 8E5 cells at 10 to 250 uM after 24 to 48 hrs by MTT assay; assay type: cell-based
CCRF-CEM [8] = assay: Cytotoxicity against human CEM cells at 10 uM after 24 to 48 hrs by MTT assay; assay type: functional, cell-based; in short: as §2
[9] = Cytotoxicity against human 8E5 cells at 250 uM after 24 to 48 hrs by MTT assay; assay type: cell-based
CCRF-CEM [10] = assay: Cytotoxicity against human CEM cells at 10 to 250 uM by LDH release assay; assay type: functional, cell-based; details: TDE = time-dependent effect
In short: (§3)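 LDH release measured at 490 nm from CEM cells exposed to 10, 50, 100 and 250 µM compound for 24, 48 and 72 h; expressed as percent LDH release; SD from three independent experiments.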

CCRF-CEM [11] = assay: Cytotoxicity against human CEM cells after 24 to 72 hrs by LDH release assay; assay type: functional, cell-based; in short: as §3
CCRF-CEM [12] = assay: Antiproliferative activity against human CEM cells assessed as inhibition of [3H]thymidine incorporation at 10 to 250 uM after 24 to 48 hrs by scintillation counting; assay type: functional, cell-based
In short: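 [3H]-thymidine added to CEM T-cell leukemia cells treated with 10, 50, 100 or 250 µM compound; radioactive counts per minute (cpm) calculated and plotted; data from independent experiments.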

CCRF-CEM [13] = assay: Induction of cell cycle arrest in human CEM cells assessed as accumulation at subG1 phase at 10 to 250 uM after 48 hrs by propidium iodide staining-based FACS analysis; assay type: functional
In short: (§4)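 CEM cells treated 48 h with 10, 20, 50, 100 or 250 µM compound or DMSO vehicle, then fixed, stained with propidium iodide and analysed by flow cytometry (10,000 cells per sample); percent cells in subG1, G1, S and G2/M quantified; SD from three independent experiments.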

CCRF-CEM [14] = assay: Induction of cell cycle arrest in human CEM cells assessed as decrease in accumulation at G2/M phase at 10 to 250 uM after 48 hrs by propidium iodide staining-based FACS analysis; assay type: functional; in short: as §4
CCRF-CEM [15] = assay: Induction of cell cycle arrest in human CEM cells assessed as decrease in accumulation at G1 phase at 10 to 250 uM after 48 hrs by propidium iodide staining-based FACS analysis; assay type: functional; in short: as §4
CCRF-CEM [16] = assay: Induction of cell cycle arrest in human CEM cells assessed as accumulation at S phase at 10 to 50 uM after 48 hrs by propidium iodide staining-based FACS analysis; assay type: functional; in short: as §4
CCRF-CEM [17] = assay: Induction of apoptosis in human CEM cells assessed as chromosomal DNA fragmentation at 20 uM after 72 hrs by agarose gel electrophoresis; assay type: functional, cell-based
In short: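 Chromosomal DNA extracted from CEM cells treated with 20 µM compound and harvested at 12, 24, 36, 48 and 72 h (DMSO control), then resolved on 1% agarose gel beside a 2-log DNA ladder.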

CCRF-CEM [18] = assay: Cytotoxicity against human CEM cells assessed as mild induction of ROS production at 20 uM after 4 hrs by H2DCFDA staining-based flow cytometry; assay type: functional, cell-based
In short: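 CEM cells treated with 20 µM compound for 1, 2 and 4 h; ROS production quantified by flow cytometry, with unstained and dye-stained cells as references and H2O2 as positive control.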

Row | Compound | IC50 (CCRF-CEM [1]) [µM] | IC50 (CCRF-CEM [2]) [µM] | Activity (CCRF-CEM [3]) | Activity (CCRF-CEM [4]) | Activity (CCRF-CEM [5]) | Activity (CCRF-CEM [6]) | Activity [7] | Activity (CCRF-CEM [8]) | Activity [9] | Activity (CCRF-CEM [10]) | Activity (CCRF-CEM [11]) | inhibition (CCRF-CEM [12]) | Activity (CCRF-CEM [13]) | Activity (CCRF-CEM [14]) | Activity (CCRF-CEM [15]) | Activity (CCRF-CEM [16]) | Activity (CCRF-CEM [17]) | Activity (CCRF-CEM [18])
1 | CCN1C(=O)C(=C(C)C)OC1=S | 80 | 50 | tde | Dose-dependent effect | Active | Active | Non-toxic |  |  |  |  |  |  |  |  |  |  | 
2 | CCN1C(=O)/C(=C\c2ccccc2)SC1=S | 8 | 6 | tde | Dose-dependent effect | Active |  |  | Active | Toxic | tde | Dose-dependent effect | Active | Active | Active | Active | Active | Active | Active
3 | CC(C)=C1C(=O)N(C)C(=S)N1C | 70 | 40 | tde | Dose-dependent effect | Active | Active | Non-toxic |  |  |  |  |  |  |  |  |  |  | 

Source: ChEMBL document CHEMBL1268877, “Novel rhodanine derivatives induce growth inhibition followed by apoptosis” (Bioorg Med Chem Lett, 2010)
